A selection: hits, their analogues and other compounds. The true share with any hit is near 1.3%.
DAGLB inh: diacylglycerol lipase beta (human) inhibition; Q8NCG7; HEK293T DAGLB membrane lysate, EnzChek fluorogenic substrate; inhibition, % at 5.17 µM; hit rate 0.059% among 340,000; AID 504411; in the data active = inhibition above about 34%
Target sequence (Q8NCG7 whole entry, looked up): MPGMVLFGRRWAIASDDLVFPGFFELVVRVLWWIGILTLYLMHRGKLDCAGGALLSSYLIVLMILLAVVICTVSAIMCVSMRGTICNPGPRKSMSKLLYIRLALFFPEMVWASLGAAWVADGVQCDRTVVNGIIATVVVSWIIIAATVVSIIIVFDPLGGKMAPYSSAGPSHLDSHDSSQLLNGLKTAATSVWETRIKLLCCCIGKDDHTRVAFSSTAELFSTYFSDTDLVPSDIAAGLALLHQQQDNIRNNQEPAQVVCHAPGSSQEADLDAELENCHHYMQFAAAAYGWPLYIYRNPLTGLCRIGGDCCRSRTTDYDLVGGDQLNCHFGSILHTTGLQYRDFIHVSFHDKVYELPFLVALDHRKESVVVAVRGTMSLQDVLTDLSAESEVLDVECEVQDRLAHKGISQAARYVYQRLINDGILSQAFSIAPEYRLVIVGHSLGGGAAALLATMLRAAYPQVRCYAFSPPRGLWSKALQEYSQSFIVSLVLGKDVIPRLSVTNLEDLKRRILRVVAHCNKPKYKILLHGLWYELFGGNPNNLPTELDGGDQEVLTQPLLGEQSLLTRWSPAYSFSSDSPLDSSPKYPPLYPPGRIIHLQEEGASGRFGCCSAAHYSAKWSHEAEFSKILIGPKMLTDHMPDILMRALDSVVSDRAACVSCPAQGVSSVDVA
TMEM16A act: activators or potentiators of mouse TMEM16A chloride channel | Q8BHY3 | HEK293 TMEM16A/YFP-H148Q/I152L, iodide quench fluorescence; hits give low values | B-score at 10 µM | hit rate 0.3% among 340,000 | AID 623877;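 active = fluorescence-ratio B-score plate-corrected deviation score at least 3 library SD below zero, with starting fluorescence score within 5 deviations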;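 also: channel opened by trigger with iodide after compound preincubation; score built on the fluorescence ratio of max minus min over baseline; more negative score means more quench and so TMEM16A activation or potentiation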
TMEM16A inh: inhibitors of mouse TMEM16A calcium-activated chloride channel; Q8BHY3; HEK293 TMEM16A/YFP iodide influx fluorescence, ionomycin; normalized B-score (activity score, 25-100; higher = stronger inhibition) at 10 µM; hit rate 1.2% among 310,000; AID 588511;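 active = ratio plate-corrected score three or more library SD toward inhibition, starting fluorescence score within five deviations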;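 also: score derived from kinetic fluorescence span divided by baseline fluorescence per well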
MT1-MMP act inh: blocks activation of human MT1-MMP; P50281; HT1080 RFP-PRO-GFP cells, GFP/RFP ratio fluorescence, overnight; percent of plate control window, DMSO zero; GFP/RFP ratio change, % at 20 µM; hit rate 0.061% among 360,000;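 active = GFP/RFP ratio change of at least 30% with cell ATP level not reduced by more than half and red fluorescence within 50% of control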
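Test system: HT1080 RFP-PRO-GFP cells; Benchmarks: DMSO and RFP-L50D-GFP cell wells; Timing: cells overnight before dosing, compound overnight, 37 °C, 5% CO2; Compound: one 20 µM compound dose with 1% DMSO; Read-out: GFP/RFP fluorescence ratio.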
Of the large screens only hits and unclear results are named; the others gave an inactive call.

N#C/C(=N\Nc1cccc(C(F)(F)F)c1)C(=O)c1csc(-c2cccnc2)n1	TMEM16A inh 100
N#CC1=C(N)NC(SCc2ccc(Cl)cc2)=C(C#N)C12CCCCC2	TMEM16A inh 100
Cc1cccnc1NC(=S)NC(=O)c1cccs1	TMEM16A inh 25
CCC(CO)Oc1cc(NCc2ccc(C(F)(F)F)cc2)c2ncn(C(C)C)c2c1 (stereo not given)	none (no result: TMEM16A inh)
CCOc1c(OC(C)=O)ccc(/C=C2\N=C(SCC)SC2=O)c1[N+](=O)[O-]	TMEM16A inh 100
Cc1ccc(NC(=S)N(Cc2ccc(Cl)cc2)Cc2ccc(C(=O)O)cc2)cc1Cl	TMEM16A inh 25
COC(=O)C1=C(CCc2ccccc2)NC(=O)NC1c1ccc(Br)cc1 (stereo not given)	none
O=C(OC1CC2CC1[C@H]1CCCCN1C2=O)N1CCN(S(=O)(=O)c2ccccc2)CC1 (stereo not given in full)	none (no result: DAGLB inh, TMEM16A act, TMEM16A inh)
COc1ccc2cc(C(N)=O)c(=Nc3ccc(C)cc3)oc2c1	TMEM16A act -7.7
Cc1ccc(C(=O)CN(C(=O)c2ccc(Cl)c(Cl)c2)N2C(=O)C3CCCCC3C2=O)cc1C (stereo not given)	TMEM16A act -5.5
O=C(O)c1cc(S(=O)(=O)Nc2ccccc2C(=O)O)ccc1O	none
COc1cc(/C=C2/SC(=S)N(c3c(C)n(C)n(-c4ccccc4)c3=O)C2=O)ccc1O	TMEM16A act -8.1
S=C(Nc1ccccc1)N1CCN(C(=S)Nc2ccccc2)CC1	none (no result: DAGLB inh, TMEM16A act, MT1-MMP act inh)
CCn1c(=NC(=O)c2cccc(N3C(=O)CCC3=O)c2)sc2c(OC)ccc(OC)c21	TMEM16A act -6.4
COc1ccc(Cn2cc(CN3CC(N(C)C)CS3(=O)=O)nn2)cc1 (stereo not given)	none (no result: DAGLB inh, TMEM16A act, TMEM16A inh)
Oc1ccc(Cl)cc1Sc1cc(Cl)ccc1O	TMEM16A act -5.6 (no result: TMEM16A inh)
CCN1C(=O)/C(=C2\SC(=S)N(NC(=O)c3ccccc3O)C2=O)c2ccccc21	TMEM16A inh 100
O=C1C(F)=CC(COC(c2ccccc2)(c2ccccc2)c2ccccc2)OC1n1cc(F)c(=O)[nH]c1=O (stereo not given)	TMEM16A act -13 (no result: TMEM16A inh)
COc1ccc(CCC(=O)N2CCCc3ccccc32)cc1	none
Cc1ccc(-c2csc(=Nc3cccnc3)n2CCCn2ccnc2)cc1C	TMEM16A inh 25
COc1cc(C(=S)N2CCOCC2)ccc1OC(=O)c1ccc(Br)cc1	none
CC(Sc1ccc(S(=O)(=O)N2CCN(C)CC2)cn1)C(=O)Nc1cccc(Cl)c1Cl (stereo not given)	none (no result: TMEM16A act, TMEM16A inh)
Cc1ccc(N2CCN(C(=O)C(=O)c3ccc4c(c3)OCO4)CC2)cc1	none (no result: DAGLB inh, TMEM16A act, TMEM16A inh)
Nc1c2c(nc3sc4c(c13)CCCCC4)CCCCC2	TMEM16A inh 25
O=C(Cc1ccc(F)cc1)N1CCN(c2ccc([N+](=O)[O-])cc2)CC1	none
CCOC(=O)c1ccc(NC(=S)N2CCC(C(N)=O)CC2)cc1	none
CCCCNc1c(-c2ccc(SC(C)CC)cc2)nc2ccccn12 (stereo not given)	TMEM16A inh 100
O=C(NCCN1CCOCC1)c1ccc(Cl)c(S(=O)(=O)N2CCCCC2)c1	none
CCN(CC)C(=O)CCSc1nnc(-c2ccco2)o1	none
c1ccc2c(c1)[nH]c1c(N3CCC4(CC3)OCCO4)ncnc12	none
NS(=O)(=O)c1ccc(NC(=O)CN2CCCN(S(=O)(=O)c3ccc(F)cc3)CC2)cc1	TMEM16A act -7.8
O=C(Nc1ccc(F)c(Cl)c1)c1cc(C2CCCCN2C(=O)c2ccc3c(c2)CCO3)on1 (stereo not given)	none (no result: DAGLB inh, TMEM16A act, TMEM16A inh)
COc1ccc2c(=O)cc(CO)oc2c1	none (no result: TMEM16A inh)
CCc1ccc(CN(C)C(=O)c2cc(COc3c(F)cccc3F)on2)cc1	TMEM16A act -26
Cc1sc2ncnc(N3CCN(CCOc4ccc(Cl)cc4)CC3)c2c1C	TMEM16A inh 100
Cc1ccc(C(C#N)c2ccc(C(=O)c3ccc(F)cc3)cc2)cc1 (stereo not given)	TMEM16A inh 25
COC(=O)[C@@H](Cc1c[nH]c2ccccc12)NC(=O)CCC(=O)c1ccc(F)cc1	none
CN1C(=O)/C(=C/c2ccccc2Cl)Sc2ccc(C(=O)N3CCCC3)cc21	TMEM16A inh 100
N#Cc1c(NC(=S)NC(=O)c2ccccc2)sc2c1CCN(CCc1ccccc1)C2	none (no result: DAGLB inh, TMEM16A act, MT1-MMP act inh)
Cn1c(-c2ccc(F)c(F)c2)cc2onc(-c3ccccc3)c2c1=O	none
CC(=O)NC(CC(=O)NC(C)c1ccc(Cl)cc1Cl)c1ccccc1 (stereo not given)	TMEM16A act -32
CC1(c2ccc(OC(F)F)cc2)NC(=O)N(CC(=O)Nc2cccc(S(N)(=O)=O)c2)C1=O (stereo not given)	none
CCCCNC(=O)c1nc(C2CCN(S(=O)(=O)c3ccc(S(C)(=O)=O)cc3)CC2)oc1-c1ccccc1	none (no result: DAGLB inh, TMEM16A act, TMEM16A inh)
CCCc1cc(C(=O)N2CCCC(C(=O)c3cccc4ccccc34)C2)n(C)n1 (stereo not given)	none
O=c1c2ccccc2nnn1Cc1ccc(F)cc1	TMEM16A inh 100
Cc1nn(C(C)C(=O)Nc2sc3c(c2C#N)CCCC3)c(C)c1[N+](=O)[O-] (stereo not given)	TMEM16A inh 100
Cc1sc2ncnc(N3CCC(C(=O)NNC(=O)COc4ccc(Br)cc4)CC3)c2c1C	TMEM16A inh 100
O=C(Nc1ccc(C(=O)NCC2CCN(Cc3ccccc3F)CC2)cc1)C1=CSCCO1	none
CCC(C)n1c(=S)[nH]c2c(sc3ccc([N+](=O)[O-])cc32)c1=O (stereo not given)	TMEM16A inh 25
O=C(Nc1ccccc1)c1ccccc1OS(=O)(=O)c1ccccc1	none
COc1ccc(-c2oc(NC(=O)CSc3ncn[nH]3)c(C#N)c2-c2ccc(OC)cc2)cc1	TMEM16A inh 25
O=C(NNc1c([N+](=O)[O-])cc(C(F)(F)F)cc1[N+](=O)[O-])c1ccco1	TMEM16A inh 100
COc1ccc(S(=O)(=O)N2CCOCC2)cc1NC(=O)CN1C(=O)NC2(CCCCC2C)C1=O (stereo not given)	none (no result: TMEM16A inh)
ClC1=CN(C2=NCCC2)CC1	none (no result: DAGLB inh, TMEM16A act, TMEM16A inh)
CC(C(=O)N1CCN(C(=O)c2ccco2)CC1)n1sc2ccccc2c1=O (stereo not given)	TMEM16A act -45
CC(C)(C)OC(=O)N/N=C/c1cccn1-c1ccc([N+](=O)[O-])cc1	none
O=C(O)c1ccccc1Nc1cccc(OCc2ccc3ccccc3n2)c1	TMEM16A inh 100
COC(=O)[C@]12CCCCC=C1N(Cc1ccc3c(c1)OCO3)C(=O)[C@H](CC(=O)N1CCN(C(=O)C3CC3)CC1)C2	none (no result: DAGLB inh, TMEM16A act, TMEM16A inh)
Cc1nn(CC(C)C)c(Cl)c1C(=O)N(C)CC(=O)Nc1ccc(Cl)cc1	none (no result: TMEM16A act, TMEM16A inh)
S=C(Nc1ccccc1)N1CCCCCCC1	TMEM16A act -4.6
Cc1cc(C)c2c(c1)-c1c(ssc1=S)C(C)(C)N2C(=O)CN1C(=O)c2ccccc2C1=O	TMEM16A act -13

Screening data: PubChem BioAssay, several laboratories
